Test results published in ChEMBL document CHEMBL1649384, “Synthesis and antiproliferative activity of novel symmetrical alkylthio- and alkylseleno-imidocarbamates” (Eur J Med Chem, 2011).

Columns and labels:
MCF7 = test: Cytotoxicity against human MCF7 cells after 72 hrs by MTT assay; assay type: functional; settings: MCF7, 72 h
In short: (§1)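 Cells seeded per well: Hep-G2 1×10⁴, HT-29 4×10³, K-562 4×10³, MCF-7 1.2×10⁴, MCF-10A 7×10³, PC-3 2×10³. MCF-10A were grown in supplemented MEBM at 37 °C, 5% CO₂. Five concentrations were tested between 0.01 and 100, with 72 h exposure. Formazan was read by A590. GI₅₀ was taken relative to untreated controls, from at least three independent experiments.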

HT-29 = test: Cytotoxicity against human HT-29 cells after 72 hrs by MTT assay; assay type: functional; settings: HT-29, 72 h; for CC50: read-out: LC50 (the source's name); in short: as §1
K562 = test: Cytotoxicity against human K562 cells after 72 hrs by MTT assay; assay type: functional; settings: K562, 72 h; for CC50: read-out: LC50 (the source's name); in short: as §1
HepG2 = test: Cytotoxicity against human HepG2 cells after 72 hrs by MTT assay; assay type: functional; settings: HepG2, 72 h; for CC50: read-out: LC50 (the source's name); in short: as §1
PC-3 = test: Cytotoxicity against human PC3 cells after 72 hrs by MTT assay; assay type: functional; settings: PC-3, 72 h; for CC50: read-out: LC50 (the source's name); in short: as §1
[1] = Cytotoxicity against human MCF10A cells after 72 hrs by MTT assay; assay type: cell-based, MCF-10A; settings: for GI50 at 72 h: MCF10A cells; for LC50 / TGI: mcf-10a, 72 h; in short: as §1

Compound | GI50 (MCF7) | LC50 (MCF7) | TGI (MCF7) | GI50 (HT-29) | TGI (HT-29) | CC50 (HT-29) | GI50 (K562) | TGI (K562) | CC50 (K562) | GI50 (HepG2) | TGI (HepG2) | CC50 (HepG2) | GI50 (PC-3) | TGI (PC-3) | CC50 (PC-3) | GI50 at 72 h [1] | LC50 [1] | TGI [1]
O=C(/N=C(/NC(=O)c1cc2ccccc2s1)[Se]Cc1ccccc1)c1cc2ccccc2s1 | 37.9 µM | 87.9 µM | 62.9 µM | 6.51 µM | > 100 µM | > 100 µM | 14.9 µM | 42.8 µM | 70.6 µM | 21 µM | 49 µM | 77 µM | 30.5 µM | 58.4 µM | 86.3 µM | 37.9 µM | 87.9 µM | 62.92 µM
O=C(/N=C(/NC(=O)c1ccc2c(c1)OCO2)[Se]Cc1ccccc1)c1ccc2c(c1)OCO2 | 55.3 µM | > 100 µM | > 100 µM | 57.3 µM | > 100 µM | > 100 µM | 97.8 µM | > 100 µM | > 100 µM | > 100 µM | > 100 µM | > 100 µM | > 100 µM | > 100 µM | > 100 µM | 55.3 µM | > 100 µM | > 100 µM
O=C(/N=C(/NC(=O)c1cnc2ccccc2c1)[Se]Cc1ccccc1)c1cnc2ccccc2c1 | 23.6 µM | > 100 µM | > 100 µM | 26.1 µM | > 100 µM | > 100 µM | 29.3 µM | 72.6 µM | > 100 µM | 8.54 µM | 48.9 µM | 90.3 µM | 34.8 µM | > 100 µM | > 100 µM | 23.6 µM | > 100 µM | > 100 µM
O=C(/N=C(/NC(=O)c1cc(-c2ccccc2)nc2ccccc12)[Se]Cc1ccccc1)c1cc(-c2ccccc2)nc2ccccc12 | 8.46 µM | 97 µM | 45.6 µM | 6.07 µM | > 100 µM | > 100 µM | 9.06 µM | 47.4 µM | 88.9 µM | 25.8 µM | 52.4 µM | 78.9 µM | 39.3 µM | 97.1 µM | > 100 µM | 8.46 µM | 97.04 µM | 45.56 µM
O=C(/N=C(/NC(=O)c1c2ccccc2nc2ccccc12)[Se]Cc1ccccc1)c1c2ccccc2nc2ccccc12 | 53.7 µM | > 100 µM | 88.1 µM | 26.9 µM | > 100 µM | > 100 µM | 9.6 µM | 44.5 µM | 80.7 µM | 30.4 µM | 64.5 µM | 98.5 µM | 42.3 µM | 77.4 µM | > 100 µM | 53.7 µM | > 100 µM | 88.14 µM
COc1cccc2c1C(=O)c1c(O)c3c(c(O)c1C2=O)C[C@@](O)(C(=O)CO)C[C@@H]3O[C@H]1C[C@H](N)[C@H](O)[C@H](C)O1 [DOXORUBICIN] | 0.02 µM |  | 5.01 µM | 0.2 µM | 25.4 µM | 25.4 µM | 0.1 µM | 5.01 µM | 19.9 µM |  |  |  | 0.25 µM | 3.16 µM | 19.9 µM |  |  | 
COc1cc([C@@H]2c3cc4c(cc3[C@@H](O[C@@H]3O[C@@H]5CO[C@@H](C)O[C@H]5[C@H](O)[C@H]3O)[C@H]3COC(=O)[C@H]23)OCO4)cc(OC)c1O [ETOPOSIDE] | 19.9 µM |  | > 100 µM | 31.6 µM | > 100 µM | > 100 µM | 12.6 µM | > 100 µM | > 100 µM |  |  |  | 0.63 µM | 3.98 µM | 79.4 µM |  |  | 
CN(Cc1cnc2nc(N)nc(N)c2n1)c1ccc(C(=O)N[C@@H](CCC(=O)O)C(=O)O)cc1 [METHOTREXATE] | 0.06 µM |  | > 100 µM | 0.04 µM | > 100 µM | 0.03 µM | 0.03 µM | > 100 µM | > 100 µM |  |  |  | 0.1 µM | > 100 µM | > 100 µM |  |  | 
CC(=O)O[C@H]1C(=O)[C@@]2(C)[C@H]([C@H](OC(=O)c3ccccc3)[C@]3(O)C[C@H](OC(=O)[C@H](O)[C@@H](NC(=O)c4ccccc4)c4ccccc4)C(C)=C1C3(C)C)[C@]1(OC(C)=O)CO[C@@H]1C[C@@H]2O [PACLITAXEL] | 0.003 µM |  | > 100 µM | 0.003 µM | 79.4 µM | 79.4 µM | 0.004 µM | 15.8 µM | > 100 µM |  |  |  | 0.004 µM | 12.6 µM | > 100 µM |  |  | 
